In test [1] the target is Vascular endothelial growth factor receptor 2 (Homo sapiens, UniProt P35968). The experiment in a line: Inhibition of VEGFR-2 (unknown origin) using poly (Glu, Tyr) 4:1 as substrate after 30 mins by HTRF assay. For orientation: In TR-FRET formats the signal depends on donor and acceptor labels being close together.
The nature of test [2]: cells. The conditions noted are these: Homo sapiens, MKN-45, 72 h.
Another test deals with MKN-45. The experiment in a line: Potency index, ratio of foretinib IC50 to compound IC50 for human MKN45 cells. The test is classed as functional.
For test [3], the target named is Hepatocyte growth factor receptor (Homo sapiens, UniProt P08581). Description: Inhibition of c-Met (unknown origin) using poly (Glu, Tyr) 4:1 as substrate after 30 mins by HTRF assay.
A short description of test [4]: cells. The following applies: Homo sapiens, NCI-H460, 72 h.
The next test has as its system HT-29. Description: cells. The conditions noted are these: Homo sapiens, HT-29, 72 h.
Test [5] concerns the target T1, Receptor-type tyrosine-protein kinase FLT3 (Homo sapiens, UniProt P36888).
T1 sequence (P36888 whole entry): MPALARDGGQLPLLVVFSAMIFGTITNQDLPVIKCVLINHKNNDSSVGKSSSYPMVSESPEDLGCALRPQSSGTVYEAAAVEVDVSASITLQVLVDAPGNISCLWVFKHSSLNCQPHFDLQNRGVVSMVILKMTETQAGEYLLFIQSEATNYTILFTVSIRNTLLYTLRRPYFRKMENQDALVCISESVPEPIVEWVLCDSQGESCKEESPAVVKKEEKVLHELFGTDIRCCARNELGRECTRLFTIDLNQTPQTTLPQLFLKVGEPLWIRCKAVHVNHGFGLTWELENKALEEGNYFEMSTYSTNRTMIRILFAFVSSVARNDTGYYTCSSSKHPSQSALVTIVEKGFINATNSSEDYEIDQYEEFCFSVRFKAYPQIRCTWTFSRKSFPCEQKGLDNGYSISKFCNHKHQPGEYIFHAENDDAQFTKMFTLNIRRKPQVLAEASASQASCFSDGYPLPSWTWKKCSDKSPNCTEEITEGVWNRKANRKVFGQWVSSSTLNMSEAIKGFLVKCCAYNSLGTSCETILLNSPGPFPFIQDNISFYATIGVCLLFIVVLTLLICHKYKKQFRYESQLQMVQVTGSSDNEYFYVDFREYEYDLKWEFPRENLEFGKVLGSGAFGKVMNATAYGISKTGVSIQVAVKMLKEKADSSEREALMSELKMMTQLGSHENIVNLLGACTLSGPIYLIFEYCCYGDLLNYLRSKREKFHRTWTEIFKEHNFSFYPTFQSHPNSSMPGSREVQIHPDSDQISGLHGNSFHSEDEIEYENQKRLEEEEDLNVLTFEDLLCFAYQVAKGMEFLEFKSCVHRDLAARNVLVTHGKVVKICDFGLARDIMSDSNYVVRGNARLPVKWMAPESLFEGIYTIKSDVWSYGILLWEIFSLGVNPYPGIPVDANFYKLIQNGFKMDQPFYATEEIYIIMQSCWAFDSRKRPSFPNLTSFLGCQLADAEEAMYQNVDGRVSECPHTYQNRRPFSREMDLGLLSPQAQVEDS
Description: Inhibition of FLT-3 (unknown origin) using poly (Glu, Tyr) 4:1 as substrate after 30 mins by HTRF assay.

In test [6] the target is Mast/stem cell growth factor receptor Kit (Homo sapiens, UniProt P10721). The experiment in a line: Inhibition of c-Kit (unknown origin) using poly (Glu, Tyr) 4:1 as substrate after 30 mins by HTRF assay. An outline of the steps:
(§1)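 Purified tyrosine kinase with poly(Glu,Tyr) 4:1 substrate (20 µg/mL) and ATP (10 mM solution) in 50 mM HEPES pH 7.0 buffer containing DTT, MgCl₂, MnCl₂, 0.1% NaN₃; compounds at various concentrations in 1% DMSO. Inhibition normalised to enzyme-free and uninhibited controls; IC50 from inhibition curves.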

Test [7] has as its target Macrophage-stimulating protein receptor (Homo sapiens, UniProt Q04912). Description: Inhibition of Ron (unknown origin) using poly (Glu, Tyr) 4:1 as substrate after 30 mins by HTRF assay. An outline of the steps:
as §1

A short description of test [8]: Potency index, ratio of foretinib IC50 to compound IC50 for human H460 cells. The test is classed as functional.
In another test the test system is A549. Description: cells. The following applies: Homo sapiens, A549, 72 h.
The target in test [9] is Epidermal growth factor receptor (Homo sapiens, UniProt P00533). Description: Inhibition of EGFR (unknown origin) using poly (Glu, Tyr) 4:1 as substrate after 30 mins by HTRF assay. An outline of the steps:
as §1

Sequence of Vascular endothelial growth factor receptor 2 (P35968 whole entry): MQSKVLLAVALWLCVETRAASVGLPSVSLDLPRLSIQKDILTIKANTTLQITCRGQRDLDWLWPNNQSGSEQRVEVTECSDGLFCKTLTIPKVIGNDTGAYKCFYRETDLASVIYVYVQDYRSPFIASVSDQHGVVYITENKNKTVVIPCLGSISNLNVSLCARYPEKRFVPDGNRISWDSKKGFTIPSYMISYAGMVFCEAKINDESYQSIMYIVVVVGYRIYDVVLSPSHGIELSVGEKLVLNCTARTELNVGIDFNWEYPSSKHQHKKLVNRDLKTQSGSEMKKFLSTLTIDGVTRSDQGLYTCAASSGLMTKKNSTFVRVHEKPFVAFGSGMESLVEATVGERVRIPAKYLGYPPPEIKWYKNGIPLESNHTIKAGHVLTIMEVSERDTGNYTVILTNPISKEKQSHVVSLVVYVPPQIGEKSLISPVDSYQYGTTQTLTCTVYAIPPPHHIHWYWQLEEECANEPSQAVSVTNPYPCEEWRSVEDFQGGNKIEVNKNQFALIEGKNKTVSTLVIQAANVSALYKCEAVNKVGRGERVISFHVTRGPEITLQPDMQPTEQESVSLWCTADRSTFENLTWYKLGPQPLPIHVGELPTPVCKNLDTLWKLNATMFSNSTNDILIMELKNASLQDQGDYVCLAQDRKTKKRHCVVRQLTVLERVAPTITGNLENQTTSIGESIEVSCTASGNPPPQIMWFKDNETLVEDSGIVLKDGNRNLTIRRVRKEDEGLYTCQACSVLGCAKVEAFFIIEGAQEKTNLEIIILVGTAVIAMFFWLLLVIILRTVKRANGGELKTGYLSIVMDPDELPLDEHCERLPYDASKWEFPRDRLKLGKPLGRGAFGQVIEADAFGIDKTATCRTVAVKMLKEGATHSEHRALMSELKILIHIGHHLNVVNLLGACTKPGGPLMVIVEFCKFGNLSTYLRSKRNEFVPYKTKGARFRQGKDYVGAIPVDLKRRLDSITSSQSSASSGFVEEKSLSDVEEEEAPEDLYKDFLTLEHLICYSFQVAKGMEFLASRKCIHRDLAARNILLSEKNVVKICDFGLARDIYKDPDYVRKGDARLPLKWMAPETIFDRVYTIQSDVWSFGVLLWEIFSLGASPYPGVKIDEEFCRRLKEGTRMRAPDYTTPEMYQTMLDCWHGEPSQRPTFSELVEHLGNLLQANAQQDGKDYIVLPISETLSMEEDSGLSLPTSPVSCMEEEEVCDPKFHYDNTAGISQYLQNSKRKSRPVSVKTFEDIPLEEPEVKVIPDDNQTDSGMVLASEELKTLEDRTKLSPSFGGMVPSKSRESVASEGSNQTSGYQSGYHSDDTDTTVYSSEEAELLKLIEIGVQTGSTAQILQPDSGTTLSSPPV
Sequence of Mast/stem cell growth factor receptor Kit (P10721 whole entry): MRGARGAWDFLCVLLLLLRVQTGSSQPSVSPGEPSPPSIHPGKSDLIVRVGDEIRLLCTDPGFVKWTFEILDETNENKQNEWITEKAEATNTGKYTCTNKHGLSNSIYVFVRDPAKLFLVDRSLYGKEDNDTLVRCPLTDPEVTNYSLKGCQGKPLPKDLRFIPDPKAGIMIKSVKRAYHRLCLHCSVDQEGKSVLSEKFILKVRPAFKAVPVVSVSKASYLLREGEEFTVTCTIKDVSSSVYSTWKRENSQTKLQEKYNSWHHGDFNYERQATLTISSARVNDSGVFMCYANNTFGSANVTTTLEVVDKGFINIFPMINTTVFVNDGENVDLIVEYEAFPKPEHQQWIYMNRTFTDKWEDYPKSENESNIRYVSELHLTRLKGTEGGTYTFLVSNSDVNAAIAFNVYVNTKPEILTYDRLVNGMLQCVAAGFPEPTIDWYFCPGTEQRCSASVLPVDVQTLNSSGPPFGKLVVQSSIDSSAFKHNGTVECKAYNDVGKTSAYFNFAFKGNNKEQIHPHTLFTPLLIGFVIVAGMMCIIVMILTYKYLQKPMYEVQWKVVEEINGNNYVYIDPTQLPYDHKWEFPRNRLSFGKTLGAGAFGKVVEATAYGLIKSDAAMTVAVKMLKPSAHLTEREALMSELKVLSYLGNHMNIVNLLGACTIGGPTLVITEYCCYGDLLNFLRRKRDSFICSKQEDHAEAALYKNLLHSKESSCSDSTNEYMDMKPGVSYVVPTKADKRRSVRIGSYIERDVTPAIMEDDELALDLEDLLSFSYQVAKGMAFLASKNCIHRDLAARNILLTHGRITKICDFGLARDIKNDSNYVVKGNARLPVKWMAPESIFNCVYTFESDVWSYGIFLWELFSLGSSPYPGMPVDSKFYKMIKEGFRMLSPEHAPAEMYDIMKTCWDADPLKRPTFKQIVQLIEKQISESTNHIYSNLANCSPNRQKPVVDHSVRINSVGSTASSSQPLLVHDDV
Sequence of Epidermal growth factor receptor (P00533 whole entry): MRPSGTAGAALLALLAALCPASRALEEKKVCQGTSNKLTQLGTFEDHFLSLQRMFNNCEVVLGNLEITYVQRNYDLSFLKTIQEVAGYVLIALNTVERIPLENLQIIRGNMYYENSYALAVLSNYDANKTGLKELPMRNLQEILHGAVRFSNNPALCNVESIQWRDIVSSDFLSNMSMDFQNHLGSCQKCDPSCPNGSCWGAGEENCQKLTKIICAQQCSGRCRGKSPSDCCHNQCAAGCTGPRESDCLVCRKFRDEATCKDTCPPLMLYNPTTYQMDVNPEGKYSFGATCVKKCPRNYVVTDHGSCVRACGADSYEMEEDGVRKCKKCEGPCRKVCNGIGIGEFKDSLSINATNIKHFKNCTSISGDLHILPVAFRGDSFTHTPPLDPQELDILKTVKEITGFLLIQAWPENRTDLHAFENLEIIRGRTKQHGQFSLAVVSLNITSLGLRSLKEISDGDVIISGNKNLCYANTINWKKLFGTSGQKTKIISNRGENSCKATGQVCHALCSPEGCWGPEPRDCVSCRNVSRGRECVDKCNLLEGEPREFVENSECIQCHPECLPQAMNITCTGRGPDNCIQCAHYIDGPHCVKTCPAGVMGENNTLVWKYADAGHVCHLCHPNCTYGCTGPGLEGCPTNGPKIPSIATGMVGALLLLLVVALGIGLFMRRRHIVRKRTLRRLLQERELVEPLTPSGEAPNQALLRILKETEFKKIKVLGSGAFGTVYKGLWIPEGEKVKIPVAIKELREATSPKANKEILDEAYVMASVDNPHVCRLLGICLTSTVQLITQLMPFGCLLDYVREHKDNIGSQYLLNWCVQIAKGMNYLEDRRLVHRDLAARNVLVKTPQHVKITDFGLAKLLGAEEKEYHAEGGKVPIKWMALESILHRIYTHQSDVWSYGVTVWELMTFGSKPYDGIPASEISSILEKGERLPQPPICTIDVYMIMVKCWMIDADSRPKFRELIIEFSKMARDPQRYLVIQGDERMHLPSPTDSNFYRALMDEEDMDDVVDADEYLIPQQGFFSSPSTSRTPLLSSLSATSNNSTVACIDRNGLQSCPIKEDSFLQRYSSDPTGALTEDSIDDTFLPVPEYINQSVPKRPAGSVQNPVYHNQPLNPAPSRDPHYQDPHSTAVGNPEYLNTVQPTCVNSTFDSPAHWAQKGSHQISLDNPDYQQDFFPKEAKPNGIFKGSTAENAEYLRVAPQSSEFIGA
Sequence of Macrophage-stimulating protein receptor (Q04912 25-304 limits assumed): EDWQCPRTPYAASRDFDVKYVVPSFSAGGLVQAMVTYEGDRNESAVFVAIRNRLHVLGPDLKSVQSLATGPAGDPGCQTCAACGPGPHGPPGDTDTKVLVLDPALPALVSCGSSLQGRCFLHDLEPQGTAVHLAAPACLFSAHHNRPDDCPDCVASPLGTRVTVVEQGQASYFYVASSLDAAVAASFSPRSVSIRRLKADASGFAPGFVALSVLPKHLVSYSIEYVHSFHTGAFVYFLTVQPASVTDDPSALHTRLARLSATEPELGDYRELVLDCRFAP
Sequence of Macrophage-stimulating protein receptor (Q04912 310-1400 limits assumed): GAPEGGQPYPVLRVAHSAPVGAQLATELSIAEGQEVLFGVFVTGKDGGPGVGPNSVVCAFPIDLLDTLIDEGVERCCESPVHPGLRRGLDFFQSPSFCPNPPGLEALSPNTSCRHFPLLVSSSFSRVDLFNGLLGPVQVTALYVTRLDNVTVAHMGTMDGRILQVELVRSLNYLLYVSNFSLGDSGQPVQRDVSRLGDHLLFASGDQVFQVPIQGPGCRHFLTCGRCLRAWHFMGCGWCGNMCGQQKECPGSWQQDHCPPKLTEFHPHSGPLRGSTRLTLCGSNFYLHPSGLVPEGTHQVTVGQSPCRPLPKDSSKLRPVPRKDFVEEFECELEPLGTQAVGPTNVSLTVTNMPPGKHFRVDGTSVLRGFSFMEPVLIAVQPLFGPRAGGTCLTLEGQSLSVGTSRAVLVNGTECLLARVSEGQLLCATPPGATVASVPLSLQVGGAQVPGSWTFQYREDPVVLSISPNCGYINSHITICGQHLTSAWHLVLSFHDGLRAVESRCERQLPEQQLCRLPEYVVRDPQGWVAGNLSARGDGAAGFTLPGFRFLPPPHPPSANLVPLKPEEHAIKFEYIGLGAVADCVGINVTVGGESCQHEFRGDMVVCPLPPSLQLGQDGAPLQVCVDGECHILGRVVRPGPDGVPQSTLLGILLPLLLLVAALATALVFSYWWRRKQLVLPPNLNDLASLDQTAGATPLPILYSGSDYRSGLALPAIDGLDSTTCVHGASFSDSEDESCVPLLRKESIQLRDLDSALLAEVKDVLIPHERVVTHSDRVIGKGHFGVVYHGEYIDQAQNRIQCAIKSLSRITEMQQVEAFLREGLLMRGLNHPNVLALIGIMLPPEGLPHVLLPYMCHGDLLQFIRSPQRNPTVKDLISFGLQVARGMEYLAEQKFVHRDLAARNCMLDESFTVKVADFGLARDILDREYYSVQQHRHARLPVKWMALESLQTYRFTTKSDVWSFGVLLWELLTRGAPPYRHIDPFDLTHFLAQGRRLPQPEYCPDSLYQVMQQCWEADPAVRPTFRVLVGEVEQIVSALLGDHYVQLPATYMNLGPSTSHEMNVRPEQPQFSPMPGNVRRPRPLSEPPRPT

What is called IC50 is the concentration that inhibits the measured activity by half. Low values mean greater potency, high ones weaker potency. In the case of `COc1cc2c(Oc3ccc(NC(=O)c4[nH]c(=O)n(-c5ccccc5Cl)c4C)cc3F)ccnc2cc1OCCCN1CCN(C)CC1`, the half-maximal inhibitory concentration (IC50) in [1] worked out at 92.6 nM; in “cells [2]”, 14 nM; in test [3], 1.42 nM; in “cells [4]”, 100 nM; with HT-29 it was 86 nM; in test [5] it was 134 nM. Also, the IC50 was 38.2 nM in test [6], 270 nM in test [7], 250 nM in the test with A549 and above 100 µM in test [9]. For the same compound, the results for the “Ratio IC50” value (with MKN-45; in test [8]) were 8.6 and 2.1, respectively.
